2 compounds from article PMC12137120 (Nature, 2025) can be followed below.

In test [1] the target is T1, SHOC2(WT)–NRAS(Q61K) (Homo sapiens, UniProt Q9UQ13).
T1 sequence (Q9UQ13 1-582): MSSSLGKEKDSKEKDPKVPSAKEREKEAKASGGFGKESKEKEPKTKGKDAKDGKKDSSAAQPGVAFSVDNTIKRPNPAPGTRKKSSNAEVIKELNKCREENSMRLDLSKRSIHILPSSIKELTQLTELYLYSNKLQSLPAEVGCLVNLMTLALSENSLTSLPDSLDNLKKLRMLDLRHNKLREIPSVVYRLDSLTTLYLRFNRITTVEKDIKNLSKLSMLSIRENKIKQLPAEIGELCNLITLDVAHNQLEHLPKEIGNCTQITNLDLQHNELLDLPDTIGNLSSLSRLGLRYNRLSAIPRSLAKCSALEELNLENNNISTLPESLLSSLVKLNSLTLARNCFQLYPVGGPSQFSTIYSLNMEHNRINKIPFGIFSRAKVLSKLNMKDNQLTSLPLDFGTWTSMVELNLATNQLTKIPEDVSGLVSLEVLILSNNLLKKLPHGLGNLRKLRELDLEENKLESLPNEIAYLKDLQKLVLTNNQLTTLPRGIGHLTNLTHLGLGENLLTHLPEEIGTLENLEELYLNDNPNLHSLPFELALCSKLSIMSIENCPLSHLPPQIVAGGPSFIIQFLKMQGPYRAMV
The test can be described thus: SHOC2–NRAS. Type of test: cell-based. The essentials:
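Monoclonal HEK 293T lines stably expressed full-length SHOC2–SmBiT with LgBiT–NRAS(Q61K); a SmBiT–128-aa linker–LgBiT line served as control. Cells were kept in DMEM with 10% FCS. 20,000 cells per well were seeded in medium with 0.1% FCS and held 2 h at 37 °C. Test compound was given for 4 h (seven-point 1:3, 30 µM to 40 nM). Medium was then replaced with phenol-red-free Opti-MEM plus NanoGlo Live substrate (1:60). n = 3 biological samples.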

Test [2] concerns RAS mutant and wild-type cell lines. Put plainly: Immunoblot of MAPK signalling in a panel of RAS mutant and wild-type cell lines. Type of test: cell-based, human. Conditions: 4 h, 30 µM. Background: A western blot detects proteins with antibodies after separation by electrophoresis.
The test system of test [3] is Mel Juso cell line. The test can be described thus: RNA-seq global transcriptome analysis. The class given is cell-based, human. The conditions noted are these: 4 h and 24 h, 30 µM and 100 µM.
For test [4], the target named is T2, SHOC2–NRAS(Q61R) (Homo sapiens, UniProt Q9UQ13).
T2 sequence (Q9UQ13 1-582): T1 sequence (Q9UQ13 1-582)
The test can be described thus: TR-FRET competitive binding assay SHOC2–NRAS Q61R:GTP. Conditions: versus (R)-5. In general terms: In TR-FRET formats the signal depends on donor and acceptor labels being close together.

For test [5], the target named is T3, SHOC2(G290A)–NRAS(Q61R) (Homo sapiens, UniProt Q9UQ13, G290A).
T3 sequence (Q9UQ13 1-582 G290A): T1 sequence (Q9UQ13 1-582) with G290A
The test can be described thus: TR-FRET assay with resistant mutant SHOC2. The class given is binding.

Test [6] has as its target T4, SHOC2 (80–582) (Homo sapiens, UniProt Q9UQ13).
T4 sequence (Q9UQ13 80-582): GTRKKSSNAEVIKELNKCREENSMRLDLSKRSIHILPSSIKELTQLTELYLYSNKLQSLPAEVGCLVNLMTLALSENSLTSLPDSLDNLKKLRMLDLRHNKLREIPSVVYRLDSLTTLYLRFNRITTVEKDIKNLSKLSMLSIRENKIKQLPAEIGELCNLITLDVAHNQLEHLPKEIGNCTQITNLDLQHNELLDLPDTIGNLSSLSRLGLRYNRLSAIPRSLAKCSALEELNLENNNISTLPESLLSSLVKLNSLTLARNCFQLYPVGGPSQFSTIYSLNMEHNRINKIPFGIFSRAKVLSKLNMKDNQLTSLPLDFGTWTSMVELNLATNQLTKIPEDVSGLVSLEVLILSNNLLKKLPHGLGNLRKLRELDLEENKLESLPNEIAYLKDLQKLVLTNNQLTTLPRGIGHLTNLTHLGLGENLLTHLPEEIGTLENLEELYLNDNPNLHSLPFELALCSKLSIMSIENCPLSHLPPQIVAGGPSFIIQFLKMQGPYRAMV
Put plainly: SPR to assess affinity of low-molecular-weight ligands on immobilized SHOC2. Type of test: binding. The conditions noted are these: versus (R)-5.

In test [7] the target is T5, SHOC2(G290A)–NRAS(Q61K) (Homo sapiens, UniProt Q9UQ13, G290A).
T5 sequence (Q9UQ13 1-582 G290A): T1 sequence (Q9UQ13 1-582) with G290A
The test can be described thus: SHOC2. Type of test: cell-based. The essentials:
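HEK 293T cells were plated at 20,000 per well and incubated overnight at 37 °C, 5% CO2. They were then transiently transfected with SHOC2(G290A)–SmBiT and LgBiT–NRAS(Q61K) and incubated overnight again. Test compound was added for 4 h as a seven-point 1:3 series from 10 µM […], from stock in DMSO/H2O 90:10. NanoGlo Live substrate (1:60 in phenol-red-free Opti-MEM) was then added.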

Test [8] concerns MELJUSO cells. Put plainly: Immunoblot of MAPK signalling. The class given is cell-based, human. The gist of the method: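 MELJUSO cells were treated either with increasing doses for 24 h or with 30 µM over a time course. Lysis was in 1% Triton X-100/Tris-HCl pH 7.4/NaCl/EDTA buffer with phosphatase and protease inhibitors, then clearing at 13,000 rpm, 4 °C, 20 min and BCA protein assay. Immunoblots of the time course were quantified by densitometry as pCRAF/CRAF and pERK/ERK. Two independent experiments were run.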

Test [9] relates to A375 cells. The test can be described thus: Immunoblot of MAPK signalling. The conditions noted are these: BRAF(mut) melanoma cells A375, 30 µM, time course. Type of test: cell-based, human. The gist of the method: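 A375 cells got 30 µM test compound and were collected at several time points. They were cleared at 13,000 rpm, 4 °C, 20 min, protein was quantified by BCA, and samples were immunoblotted. Two independent experiments were run.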

The subject of test [10] is GTP-loaded RAS. The test can be described thus: Active RAS pull-down assay. The conditions noted are these: Mel Juso and A375 cells, 30 µM, 2 h and 4 h. Type of test: cell-based, human. The gist of the method:
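Cells were treated with 30 µM test compound or DMSO for 2 h and 4 h, then lysed per the kit. 400 µg lysate was rotated with Raf-RBD beads for 1 h at 4 °C. Bound protein was eluted in 2× Laemmli buffer, boiled 5 min at 95 °C and immunoblotted alongside total lysates. Two independent experiments were run.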

For test [11], the system named is MELJUSO cells. Put plainly: Incucyte 3D cell proliferation. Type of test: cell-based, human. The conditions noted are these: RAS(Q61L) melanoma MELJUSO; twice-a-week treatment, 30 µM. The gist of the method: (§1)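 Cells were seeded in sextuplicate in ultralow-attachment round-bottom plates in 10% FCS medium, spun 3 min at 200g and left 24 h to form spheroids or aggregates. They were dosed with 30 µM test compound or DMSO twice weekly at 37 °C, 5% CO2, and imaged by Incucyte every 6 h for three weeks at ×10. Data are mean ± s.d., n = 6; two independent experiments.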

In test [12] the test system is A375 cells. The test can be described thus: Incucyte 3D cell proliferation. The class given is cell-based, human. Conditions: BRAF(V600E) melanoma A375; twice-a-week treatment, 30 µM. The essentials:
as §1

Test [13] deals with RAS mutant and RAS WT cell lines. Put plainly: Incucyte 3D cell proliferation, panel of RAS mutant and RAS WT cell lines. Type of test: cell-based, human. The conditions noted are these: 30 µM. The essentials: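 For spheroid or aggregate formation, cells were seeded in sextuplicate in ultralow-attachment round-bottom plates in 10% FCS medium, centrifuged 3 min at 200g and left 24 h. They were treated with 30 µM test compound or DMSO at 37 °C, 5% CO2, and imaged on an Incucyte every 6 h for three weeks at ×10.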

The structures appear in SMILES notation. Substitutions are numbered along the chain they refer to.

With `CC(C)(C(=O)O)[C@@H](NC(=O)Cc1cccc(I)c1)c1ccc2oc(=O)[nH]c2c1` [Compound 7, (S)-3-(2-(3-iodophenyl)acetamido)-2,2-dimethyl-3-(2-oxo-2,3-dihydrobenzo[d]oxazol-5-yl)propanoic acid], the “activity in SHOC2(WT)–NRAS(Q61mut) NanoBiT assay” value in test [1] was “no activity”. For the same compound, in [2], the “MAPK signalling in all cell models tested” value was “inert”. Besides, the “transcriptome changes, RAS/MAPK-associated genes” value in test [3] is “no significant changes”.
As for `CC(C)(C(=O)O)[C@H](NC(=O)Cc1cccc(I)c1)c1ccc2oc(=O)[nH]c2c1` [Compound 6, (R)-3-(2-(3-iodophenyl)acetamido)-2,2-dimethyl-3-(2-oxo-2,3-dihydrobenzo[d]oxazol-5-yl)propanoic acid], the “fold higher potency in TR-FRET assay” value in test [4] is on record as 10 fold. In test [5], the “activity in SHOC2(G290A)–NRAS(Q61R) TR-FRET” value was “fully abolish compound 6 activity”. Further, the “fold higher potency in SPR assay” value in [6] amounted to 10 fold. In addition, the “activity in SHOC2(WT)–NRAS(Q61mut) NanoBiT assay” value in [1] is “selective displacement”. For the same compound, the “activity in SHOC2(G290A)–NRAS(Q61mut) NanoBiT assay” value in test [7] is given as “no activity”. In [8] (MELJUSO, 30 µM, time course), the “inhibited CRAF (phospho-S259) levels” value was “increased levels”. Besides, the “MEK and ERK phosphorylation” value in test [8] (NRAS(Q61mut) melanoma cells MELJUSO, 24 h increasing doses) was “dose-dependent inhibition”. Also, the “pERK or pMEK inhibition” value in test [9] is “did not show any pERK or pMEK inhibition”. Moreover, in test [2], the “MAPK signalling in EGFRΔex19 cells” value was “only minor effects” and the “MAPK signalling in wild-type RTK/RAS or BRAF(V600E) mutant cell lines” value was “no detectable effect”. Also, the “MAPK signalling in RAS mutant settings” value in test [2] (Q61L, G12D and G12C mutant conditions) is on record as “downregulated MAPK signalling”. Also, in test [10], the “RAS–GTP loading” value is reported as “unaffected”. The “transcriptome changes, RAS/MAPK-associated genes” value in test [3] is “dose-dependent and time-dependent modulation”. Moreover, in test [11], the “3D cell proliferation” value is “suppressed the cell proliferation”. Moreover, the “3D cell proliferation” value in test [12] is “but not of BRAF(V600E)”. Further, the “3D proliferation in wild-type RAS settings” value in test [13] (including EGFRΔex19 cells) is “none”. Also, the “3D proliferation of RAS mutant models” value in test [13] (prolonged treatment) is “anti-proliferative effects”.
